Source: PubChem BioAssay
CaV13 ICDI inh: Primary screen for inhibitors of IQ motif and Ca2+-dependent inactivation inhibitor domain binding in CACNA1D, Förster resonance energy transfer in living cells, …; HEK cells, CFP/YFP FRET ICDI-IQ, plate reader, 10 min; percent FRET-ratio fall versus neutral wells; inhibition, % at 12.3 µM; 0.098% of 340,000 active; AID 743397;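 active = mean replicate inhibition of at least 30% and at least 1% of replicates passing that level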;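 also: 0% = median of the neutral control wells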
T cruzi repl: inhibitors of intracellular T. cruzi growth, primary screen, luminescence, NIH3T3 host cells. T. cruzi beta-gal in NIH3T3, 90 h. inhibition, % (test concentration not listed). 1.4% of 300,000 active. AID 1885, 2009;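 active = mean inhibition across valid replicates above about 55%, limit read from the data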;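 also: signal also drops with host cell toxicity which is not excluded here; 0% = plate median of DMSO wells and 100% = zero luminescence signal; higher percent means less beta-gal luminescence so fewer parasites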
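assay system = mouse NIH/3T3 fibroblasts infected with β-gal-expressing T. cruzi Tulahuen C4 | input = 5,000 NIH/3T3 host cells per well | buffer or medium = DMEM plus 2% FBS | timing = 3 h host attachment, then at least 90 h co-culture | measured by = GalScreen luminescence, 60 min | evaluation = luminescence reflecting intracellular parasite burden, expressed as percent inhibition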
HSF-1 act: HSF-1 activators, primary screen, NIH3T3-HGL cells, MG132 stress, luminescence, single point. NIH3T3-HGL HSF-1 luciferase reporter, 8 h; 100% = twice DMSO control signal. activation, % at 9 µM. 1.7% of 300,000 active;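 active = mean replicate activation of at least 50% with a set share of replicates each reaching 50%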;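 also: 0% = median of the neutral control wells and 100% = twice that signal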
PvdQ acylase: P. aeruginosa PvdQ acylase inhibitors, primary screen, biochemical, fluorescence, plate reader and imaging, single point | purified PvdQ acylase | inhibition, % at 10 µM | 0.063% of 340,000 active | AID 488965, 2010; in the data active = inhibition above about 30%, passing the limit was not always enough;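 also: 0% = vehicle neutral wells and 100% = reference inhibitor wells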
PfHsp90 yeast 2: growth inhibition of PfHsp90-expressing yeast, primary screen, antimalarial PfHsp90 inhibitor project, S. cerevisiae, BacTiter-Glo luminescence, single point, set 2 | BacTiter-Glo ATP, 48 h; yeast lacking PDR1 and PDR3 efflux regulators | inhibition, % at 9.4 µM | 0.32% of 310,000 active | AID 504621, 2011;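 active = every replicate shows inhibition above about 80%, whatever the replicate mean, limit read from the data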;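 also: 0% = DMSO neutral controls and 100% = 20 µM radicicol positive controls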
N-glyco inh: increase of ERlucT glycosylation luciferase signal, primary screen, N-linked glycosylation inhibitor project, D54 ERlucT cells, luminescence, set 2 | D54 ERlucT glycosylation luciferase reporter, 24 h; percent of 100 nM tunicamycin response | reporter increase, % at 12.5 µM | 0.23% of 360,000 active;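 active = mean luciferase reporter signal, scaled so untreated is 0 and the glycosylation-blocking control 100, at or above a set limit in every replicate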;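 also: luciferase carries N-glycosylation sites so blocking glycosylation raises the light; 0% = median of neutral control wells and 100% = median of 100 nM tunicamycin wells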
An asterisk follows results filed as active. The list is not random: actives were taken first. Their share in the collection is about 3%.

`O=c1c(-c2nc3ccccc3s2)cccn1Cc1ccc(Cl)c(Cl)c1` gave CaV13 ICDI inh -4, T cruzi repl -11, HSF-1 act 52*, PvdQ acylase -1 and N-glyco inh -3.
Nc1ncnc2c1ncn2[C@@H]1O[C@H](CO)C[C@@H]1O was read as T cruzi repl 61* and HSF-1 act -17.
For [O-]/[N+](=C\c1ccco1)c1ccc(Cl)cc1 the results were CaV13 ICDI inh -7, T cruzi repl -9, HSF-1 act 99*, PvdQ acylase -13, PfHsp90 yeast 2 -1 and N-glyco inh -1.
For COc1ccc2c(c1)CCc1c-2n[nH]c1C(=O)NCCC(C)C the results were CaV13 ICDI inh -4, T cruzi repl 24, HSF-1 act 51*, PvdQ acylase 4, PfHsp90 yeast 2 21 and N-glyco inh -13.
Screening COC(=O)N/N=C/c1ccc([N+](=O)[O-])o1 returned CaV13 ICDI inh -4, T cruzi repl 55*, HSF-1 act -48, PvdQ acylase 8, PfHsp90 yeast 2 -10 and N-glyco inh 7.
COCc1cc(N2CCN(C(=O)OC(C)(C)C)C[C@H]2C)ccc1N1C[C@@H](C)O[C@@H](C)C1 was read as CaV13 ICDI inh -7.
COc1cccc(C(=O)NCCS(=O)(=O)NCCc2ccccc2)c1 was read as CaV13 ICDI inh -12, T cruzi repl 2, HSF-1 act 59*, PvdQ acylase -21, PfHsp90 yeast 2 -17 and N-glyco inh 0.
Screening CCOC(=O)c1csc(COc2ccccc2Cl)n1 returned CaV13 ICDI inh -2, T cruzi repl 9, HSF-1 act 23, PvdQ acylase 22, PfHsp90 yeast 2 -14 and N-glyco inh -2.
Screening COC(=O)[C@@]12C[C@@H](CC(=O)NCCc3ccccc3OC)C(=O)N(CCc3ccc(OC)c(OC)c3)C1=CCC(C)(C)C2 returned CaV13 ICDI inh -9.
O=C(/C=C/c1cccc([N+](=O)[O-])c1)c1ccco1 was read as CaV13 ICDI inh -4, T cruzi repl -12, HSF-1 act 29, PvdQ acylase -10, PfHsp90 yeast 2 85* and N-glyco inh 19.
Screening CCCCN1C(=O)C(CC(=O)NCCc2ccccn2)CC(C(=O)N2CCOCC2)=C1C (stereo not given) returned CaV13 ICDI inh -3 and N-glyco inh 1.
For O=S(=O)(Nc1cc(Sc2cccc3cccnc23)c(O)c2ccccc12)c1ccccc1 the results were CaV13 ICDI inh -13, T cruzi repl 50 and HSF-1 act 204*.
Screening N/C(CSc1nc(-c2ccccc2)c(-c2ccccc2)o1)=N\O returned CaV13 ICDI inh -6, T cruzi repl 10, HSF-1 act 0, PvdQ acylase -17, PfHsp90 yeast 2 -20 and N-glyco inh 4.
For O=C(O)CCn1[nH]c(=O)ccc1=O the results were CaV13 ICDI inh -1, T cruzi repl -3, HSF-1 act 58*, PvdQ acylase -8, PfHsp90 yeast 2 -15 and N-glyco inh 0.
`Cc1nc(C(=O)NC2CCCCC2)sc1C1(C)CC(c2cccc([N+](=O)[O-])c2)=NO1` (stereo not given) gave CaV13 ICDI inh -11, T cruzi repl 48, HSF-1 act -6, PvdQ acylase -8, PfHsp90 yeast 2 -23 and N-glyco inh -3.
`C[C@@H]1CN([C@H](C)CO)C(=O)c2cc(-c3ccccc3)cnc2O[C@@H]1CN(C)C(=O)C1CCOCC1` gave CaV13 ICDI inh -6 and N-glyco inh 2.
